Source: ChEMBL document CHEMBL3132837, “VUT-MK142 : a new cardiomyogenic small molecule promoting the differentiation of pre-cardiac mesoderm into cardiomyocytes” (2013)
The source made the active and inactive calls. The rule behind the calls is not given here.

How the values were obtained:
[1] = species on record: Mus musculus; test: Cardiomyogenesis in mouse cardiovascular progenitor cells assessed as formation of cardiac bodies at 1 uM compound treated on day 0 to day 5 of myocardial differentiation commitment by phase contrast microscopy relative to control; type: functional; conditions: Heart
In short: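 A5 CVPCs from newborn mouse hearts, grown in M15 on inactivated SNL76/7 feeders, aggregated into cardiac bodies in hanging drops (900 ± 50 cells per drop, 4.5 days), then plated on gelatine. Compound 1 μM or 0.005% DMSO present days 0–5. Beating CBs scored by microscopy for at least 20 days, 80 CBs per experiment, normalised daily to DMSO control.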

[2] = test system: P19; test: Cardiomyogenic activity in mouse P19 cells assessed as upregulation of ANF gene expression at 1 uM after 7 days by luciferase reporter assay relative to control; type: functional, cell-based
In short: (§1)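 P19 and C2C12 cells transiently transfected with rat ANF promoter firefly luciferase plasmid plus pRL-SV40 Renilla control one day before treatment. P19: 7 days in induction medium (MEM-alpha, 5% FBS). C2C12: 7 days in differentiation medium (2% horse serum), compound added at the switch. Compound 1 μM, DMSO 0.005% in all wells, media refreshed twice. Dual-luciferase read-out, Renilla-normalised, expressed relative to DMSO control; n=3–10 independent preparations; 10 nM retinoic acid in P19 as positive control.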

[3] = species on record: Mus musculus; test: Cardiomyogenesis in mouse cardiovascular progenitor cells assessed as formation of cardiac bodies at 1 uM compound by phase contrast microscopy relative to control; conditions: Heart
[4] = test system: C2C12; test: Cardiomyogenic activity in mouse C2C12 cells assessed as upregulation of ANF gene expression at 1 uM after 7 days by luciferase reporter assay relative to control; type: functional, cell-based; in short: as §1
[5] = Cardiomyogenesis in mouse cardiovascular progenitor cells assessed as upregulation of tropomyosin gene expression at 1 uM by RT-PCR analysis; type: functional
[6] = Cardiomyogenesis in mouse cardiovascular progenitor cells assessed as upregulation of Nkx2.5 gene expression at 1 uM by RT-PCR analysis; type: functional
[7] = test system: C2C12; test: Cardiomyogenic activity in mouse C2C12 cells assessed as upregulation of Nkx2.5 gene expression at 1 uM after 7 days by luciferase reporter assay relative to control; type: functional
In short: (§2)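 Nkx2.5 promoter firefly luciferase plasmid (pGL3b backbone) co-transfected with Renilla control one day before treatment. P19 cells treated in MEM-alpha/5% FBS induction medium; C2C12 cells treated in 2% horse serum differentiation medium. Compound 1 μM or 0.005% DMSO for 7 days, media refreshed twice. Dual-luciferase activity expressed as fold over DMSO control; paired two-tailed t-test on raw data.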

[8] = Cardiomyogenesis in mouse cardiovascular progenitor cells assessed as upregulation of Eomes gene expression at 1 uM by RT-PCR analysis; type: functional
[9] = Cardiomyogenesis in mouse cardiovascular progenitor cells assessed as upregulation of Gata4 gene expression at 1 uM by RT-PCR analysis; type: functional
[10] = Cardiomyogenesis in mouse cardiovascular progenitor cells assessed as upregulation of brachyury gene expression at 1 uM by RT-PCR analysis; type: functional
[11] = Cardiomyogenesis in mouse cardiovascular progenitor cells assessed as upregulation of Mesp1 gene expression at 1 uM by RT-PCR analysis; type: functional
[12] = species on record: Mus musculus; test: Cardiomyogenesis in mouse cardiovascular progenitor cells assessed as formation of cardiac bodies with beating at 1 uM compound treated on day 5 to day 13 of myocardial differentiation commitment measured on day 11 to 13 by phase contrast microscopy relative to control; type: functional; conditions: Heart
[13] = test system: P19; test: Cardiomyogenic activity in mouse P19 cells assessed as upregulation of Nkx2.5 gene expression at 1 uM after 7 days by luciferase reporter assay relative to control; type: functional; in short: as §2
[14] = Cardiomyogenesis in mouse cardiovascular progenitor cells assessed as upregulation of Mef2C gene expression at 1 uM by RT-PCR analysis; type: functional

SMILES: CNc1cc(Nc2ccc(OC)cc2)ncn1
- Activity [1]: inactive
- Activity [2]: inactive
- Activity [3]: inactive
- Activity [4]: inactive

SMILES: COc1ccc(Nc2cc(NCCO)ncn2)cc1
- Activity [2]: Active
- Activity [4]: Active

SMILES: CCNc1cc(Nc2ccc(OC)cc2)ncn1
- Activity [4]: Active

SMILES: OCCNc1cccc(Nc2ccc(Oc3ccccc3)cc2)n1
- Activity [2]: inactive
- Activity [4]: inactive

SMILES: COc1ccc(Nc2cc(NC3CCCCC3)ncn2)cc1
- Activity [1]: inactive
- Activity [5]: inactive
- Activity [6]: Active
- fold change (FC) [7]: 2.2
- Activity [8]: inactive
- Activity [9]: inactive
- Activity [2]: Active
- Activity [10]: Active
- Activity [11]: inactive
- Activity [3]: Active
- Activity [12]: Active
- Activity [4]: Active
- fold change (FC) [13]: 3.1
- Activity [14]: Active

SMILES: COc1ccc(Nc2nccc(NCCO)n2)cc1 [CARDIOGENOL C]
- fold change (FC) [7]: 1.4
- Activity [2]: Active
- Activity [4]: Active
- fold change (FC) [13]: 1.6

SMILES: COc1ccc(Nc2cccc(NCCO)n2)cc1
- Activity [2]: Active
- Activity [4]: Active
